# Compounds with a hit are over-represented: about 2.9% of the library has one in this group of screens.
# Hck-Nef inh – inhibitors of human Hck kinase activated by Nef; P08631; Recombinant Hck-YEEI plus Nef, Z-Lyte FRET kinase assay; inhibition, % at 20 µM; 220,000 compounds, 0.68% hits;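 active = Hck-Nef kinase inhibition above about 50%, limit read from the data; inactive = inhibition below that limit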
# RBBP9 inh – human RBBP9 hydrolase inhibition. recombinant RBBP9, FP-Rh probe fluorescence polarization. inhibition, % at 7.94 µM. 220,000 compounds, 0.2% hits. AID 1515;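 active = inhibition above the campaign mean of all tested compounds plus 3 SD, cut at about 14% in these data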
# Target sequence (O75884 whole entry, looked up): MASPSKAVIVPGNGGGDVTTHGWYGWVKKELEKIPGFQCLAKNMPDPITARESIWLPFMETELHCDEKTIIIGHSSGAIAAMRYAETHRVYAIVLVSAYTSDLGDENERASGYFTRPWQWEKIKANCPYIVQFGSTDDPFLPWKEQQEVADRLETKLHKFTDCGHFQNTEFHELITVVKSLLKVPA
#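 Assay system: recombinant human RBBP9; Reagent: Serine-hydrolase probe FP-Rh, 375 nM pre-mixing; Doses: 7.94 µM single dose, 0.794% DMSO; Incubation: 30 min then 45 min, 25 °C; Detection: fluorescence polarization (mP), excitation 525 nm, emission 598 nm; Evaluation: percent inhibition from mP, scaled between DMSO and no-protein wells.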
# Runt-SMMHC FRET – inhibitors of human RUNX1 Runt domain binding to CBFb-SMMHC. Q01196+Q13951. Cerulean-Runt/Venus-CBFb-SMMHC FRET ratio 530/480, 1 h. inhibition, % at 20 µM. 220,000 compounds, 0.74% hits. AID 1434;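 active = mean inhibition across duplicate retests at 20 µM reaching about 50%, limit read from the data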;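 note: inhibitors lower the FRET ratio by blocking Runt binding to CBFb-SMMHC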
# RanGTP-Imp inh – inhibitors of RanGTP-importin-beta interaction, primary screen, biochemical, FRET, CFP-Ran, YFP-importin-beta, homogeneous; cell-free CFP-Ran/YFP-importin-beta FRET ratio; inhibition, % (no concentration beside the values); 300,000 compounds, 1.1% hits;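 active = more than half of the replicate wells show a fall in the fluorescence ratio signal beyond about 16%, limit read from the data, passing the limit was not always enough; inconclusive = exactly half of the replicate wells pass the set limit; inactive = fewer than half of replicates pass the limit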
# PfM18AAP inh-1 – blocks P. falciparum M18 aspartyl aminopeptidase. recombinant PfM18AAP, H-Glu-NHMec fluorogenic cleavage. inhibition, % at 7.35 µM. 290,000 compounds, 1.2% hits. AID 1822;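 active = inhibition above the campaign mean inhibition over all tested compounds plus 3 SD, cut at about 28% in these data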
# Runt-CBFb FRET – Runt domain-CBFb interaction inhibition. Q01196+Q13951. Cerulean-Runt/Venus-CBFb FRET ratio 530/480, 1 h. inhibition, % at 20 µM. 220,000 compounds, 0.46% hits;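 active = inhibition over about 50% at 20 µM in the single-dose screen, limit read from the data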
#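 test system = Cerulean-tagged RUNX1 Runt domain (FRET donor) fusion protein | reagent = Venus-CBFb binding partner, 100 nM | incubation = protein complex preformed 1 h, compound exposure 1 h, room temperature, dark | detection = FRET fluorescence | read-out basis = loss of energy transfer signal | controls = 5 µM unlabeled CBFb as full-inhibition high control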
# PfM18AAP inh-2 – confirmation of Plasmodium falciparum M18 aspartyl aminopeptidase inhibitors. inhibition, % at 7.35 µM. AID 2170. 2,400 compounds, 28% hits. shares compounds with PfM18AAP inh-1. recombinant PfM18AAP, H-Glu-NHMec fluorogenic cleavage;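 active = mean inhibition over replicate wells above the hit cutoff set for the earlier primary screen, cut at about 29% in these data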
# CTSL1 confirm – counter-screen for PFM18AAP inhibitors: confirmation of human cathepsin L inhibitors; shares compounds with PfM18AAP inh-1; purified cathepsin L1, Z-Leu-Arg-MCA fluorescence; inhibition, % at 5.96 µM; 2,400 tested, under 10 active;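 active = average inhibition across replicates above the hit cutoff set in the earlier primary screen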
# Target sequence (P07711 whole entry, looked up): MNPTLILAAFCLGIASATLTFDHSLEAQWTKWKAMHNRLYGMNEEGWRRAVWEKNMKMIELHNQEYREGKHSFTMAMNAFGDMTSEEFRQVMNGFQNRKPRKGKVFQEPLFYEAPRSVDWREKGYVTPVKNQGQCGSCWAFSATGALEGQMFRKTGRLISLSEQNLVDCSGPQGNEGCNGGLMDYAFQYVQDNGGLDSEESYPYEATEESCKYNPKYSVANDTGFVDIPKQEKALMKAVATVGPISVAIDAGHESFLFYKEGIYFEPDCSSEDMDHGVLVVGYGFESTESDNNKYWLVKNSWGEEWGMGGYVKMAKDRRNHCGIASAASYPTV
# Hits are given with their value; . = inactive; ? = inconclusive; / = not tested or not shown; ! = a repeat was not active.
SMILES,Hck-Nef inh,RBBP9 inh,Runt-SMMHC FRET,RanGTP-Imp inh,PfM18AAP inh-1,Runt-CBFb FRET,PfM18AAP inh-2,CTSL1 confirm
Cc1nc([N+](=O)[O-])c(Br)n1Cc1ccccc1,.,.,.,.,.,.,/,/
Cc1ccc(-c2nnc(N3CCN(C(=O)CSc4ncn[nH]4)CC3)c3ccccc23)cc1,.,.,.,/,42,.,.,.
O=C(CSCC(=O)NC1CCCC1)Nc1ccccc1,.,.,.,.,.,.,/,/
O=[N+]([O-])c1ccc(N/N=C/c2ccc[nH]2)cc1,.,.,.,/,34.7,.,.,.
CCOc1ccc(S(=O)(=O)Nc2ccc(O)c(Sc3ncn[nH]3)c2)cc1,.,.,.,.,54,.,.,.
CCc1nnc(NS(=O)(=O)c2ccc(NC(=O)Nc3ccc(OC)cc3)cc2)s1,/,/,/,.,.,/,/,/
N#C/C(=C\c1ccc(-c2cccc(C(F)(F)F)c2)o1)C(=O)Nn1cnnc1,.,.,.,.,33,.,.,.
O=C(C1=C(O)C(=O)N(CCN2CCOCC2)C1c1ccc([N+](=O)[O-])cc1)c1cc2ccccc2o1 (stereo unspecified),/,/,/,.,34,/,.,.
Cc1cccc(NC(=O)c2cc(=O)c3ccccc3o2)c1,/,/,/,.,.,/,/,/
Cc1ccc(C)c(NC(=O)CCN2CCN(c3ccccc3F)CC2)c1,/,/,/,.,.,/,/,/
O=C(N/N=C/c1ccc(N2CCOCC2)s1)c1ccccc1Br,.,.,.,.,41.1,.,.,.
COc1ccc2sc(C)[n+](C)c2c1,.,.,.,.,43,.,.,.
Cc1ccc(N=C(NO)c2nonc2N)c(C)c1,.,.,.,.,34,.,.,.
CC(C)(C)C1CCc2c(sc(NC(=O)CSc3ncn[nH]3)c2C#N)C1 (stereo unspecified),.,.,.,?,34,.,.,.
COc1ccc(C2/C(=C(/O)c3ccc4c(c3)CC(C)O4)C(=O)C(=O)N2CCN2CCOCC2)cc1 (stereo unspecified),.,.,.,.,.,.,/,/
Cc1ccc(C)c(S(=O)(=O)Nc2ccc(O)c(Sc3ncn[nH]3)c2)c1,.,.,.,.,39,.,.,.
COc1ccc(CNC(=O)[C@@H](NC(=O)C2CCN(S(=O)(=O)c3ccccc3)CC2)C(C)C)cc1,/,/,/,.,.,/,/,/
COc1ccc(CNC(=O)c2cc3cc(OC)ccc3oc2=O)cc1,/,/,/,.,.,/,/,/
O=C(NCC1CCN(Cc2ccccc2F)CC1)Nc1cc(F)ccc1F,/,/,/,.,.,/,/,/
O=C(O)c1ccnc(SCC(=O)c2ccccc2)c1,.,.,.,.,49.8,.,.,.
CCNC(=S)NC(=NCc1cccnc1)Nc1nc(C)cc(C)n1,/,/,/,19,32,/,.,.
COc1ccc([N+](=O)[O-])cc1NC(=O)CCN1CCOCC1,/,/,/,.,.,/,/,/
CN(C)c1nc(F)c(F)c(S(=O)(=O)c2ccccc2)c1F,/,/,/,.,.,/,/,/
CC(OC(=O)C1CC(=O)N(Cc2ccccc2)C1)C(=O)Nc1cccc(C#N)c1 (stereo unspecified),/,/,/,.,.,/,/,/
Cc1cc(=O)[nH]c(SCC(=O)Nc2ccccc2C#N)c1C#N,.,.,.,.,37.5,.,.,.
SMILES,Hck-Nef inh,RBBP9 inh,Runt-SMMHC FRET,RanGTP-Imp inh,PfM18AAP inh-1,Runt-CBFb FRET,PfM18AAP inh-2,CTSL1 confirm
S=c1nc(-c2ccco2)[nH][nH]1,.,.,.,.,44.4,.,.,.
O=C1NC2(CCCCC2)C(=O)N1CC(=O)N(Cc1ccccc1)c1ccccc1,/,/,/,.,.,/,/,/
O=C(NNc1nc2ccccc2s1)c1ccc(F)cc1,.,.,.,.,32.4,.,.,.
Cc1nc(C(=O)Nc2cc(F)cc(Cl)c2)sc1C1(C)CC(c2ccccc2)=NO1 (stereo unspecified),/,/,/,.,/,/,/,/
Nc1cc(-c2ccccc2)ccc1O,.,.,.,.,35!,.,.,.
COc1ccccc1-n1cc(-c2ccc([N+](=O)[O-])cc2)[nH]c1=S,.,.,.,.,32.1,.,.,.
Nc1nnc(CCC2CCCCC2)s1,.,.,.,.,.,.,/,/
O=c1c(O)c(-c2ccc(O)c(O)c2)oc2cc(O)cc(O)c12,/,/,/,.,76,/,65,.
O=c1c2ccccc2sn1-c1ccc(S(=O)(=O)N2CCCC2)cc1,.,.,.,?,33.1,.,.,.
Cc1cccc(C)c1NC(=O)C(C)Sc1nnc(C)n1CC1CCCO1 (stereo unspecified),/,/,/,.,.,/,/,/
Cc1cc(C)nc(NNC2=CC(=[N+]3CCCC3)CCC2)n1,.,.,.,.,57,.,45,.
Cc1ccc(/C=N/n2c(-c3ccc(Cl)cc3)n[nH]c2=S)o1,.,.,.,.,31.9,.,.,.
S=c1[nH]c(-c2ccccc2)cn1-c1ccccc1,/,/,/,.,45.9,/,34.6,.
COc1ccc(CCNC(=O)CSc2nc(=O)[nH]c3c2CCC3)cc1OC,/,/,/,.,/,/,/,/
CC(Sc1ncn[nH]1)C(=O)NCc1ccccc1 (stereo unspecified),/,/,/,.,35,/,.,.
Cc1c(Cl)cccc1N1C(=O)CC(N(O)c2ccccc2)C1=O (stereo unspecified),.,.,.,.,33.4,.,.,.
C/C(=N\Nc1nc2ccccc2[nH]1)c1ccc(N2CCOCC2)cc1,.,.,.,.,46,.,.,.
O=C(CSc1ncn[nH]1)Nc1c(Br)cc([N+](=O)[O-])cc1Br,.,.,.,.,50,.,.,.
Cc1ccc(C(C)NC(=S)NC2CCCCC2)c(C)c1 (stereo unspecified),/,/,/,.,.,/,/,/
COC(=O)c1ccc(NC(=O)CCc2nnc3ccc(N4CCC5(CC4)OCCO5)nn23)cc1,/,/,/,.,.,/,/,/
Cc1nnc(N/N=C/c2c(Cl)cccc2Cl)n1N,.,.,.,.,50.6,.,.,.
COc1cc(C(=S)N2CCCCC2)ccc1O,.,.,.,/,36,.,.,.
O=C(Cn1nnc2c(cnn2-c2ccc(F)cc2)c1=O)Nc1ccccc1C(F)(F)F,.,.,.,.,.,.,/,/
O=C(C1=C(O)C(=O)N(CCN2CCOCC2)C1c1ccc(Cl)cc1)c1cc2ccccc2o1 (stereo unspecified),/,/,/,.,.,/,/,/
S=C(Nc1cccc(Cl)c1Cl)Nn1cnnc1,.,.,.,.,82,.,82,.
CCN(C(=O)C(C)N1C(=O)/C(=C/c2ccco2)SC1=S)C1CCS(=O)(=O)C1 (stereo unspecified),/,/,/,.,43,/,.,.
O=C(/C=C/c1ccco1)N1CCN(c2ccc(F)cc2)CC1,.,.,.,.,.,.,/,/
COc1ccc(Nc2nc(OC)nc(OC)n2)cc1,/,/,/,.,.,/,/,/

# High-throughput results from PubChem BioAssay.
